Experiments:
[1] = organism: Homo sapiens; experiment: Selectivity index, ratio of CC50 for human HEK293T cells transfected with DYRK1A co-tranfected with Renilla plasmid, pGL3-NFAT and NFATc1 assessed as reduction in luciferase activity by measuring cell number to EC50 for human DYRK1A transfected in HEK293T cells co-transfected with Renilla plasmid, pGL3-NFAT and NFATc1 assessed as derepression of NFAT-dependent luciferase activity measured after 48 hrs by luciferase assay; type: cell-based
In short: (§1)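 HEK293T cells transfected with PEI using DYRK1A, Renilla plasmid, IL-2-based pGL3-NFAT firefly reporter and NFATc1. Next day the same transfected population was split into 96-well plates; 6 h later cells were treated for 48 h (11-point dose curve, n = 4), then lysed. EC50 from firefly/Renilla ratio, 4-parameter agonist fit. CC50 from loss of constitutive Renilla signal, 4-parameter inhibitor fit.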

[2] = biological target: T1, Dual specificity tyrosine-phosphorylation-regulated kinase 1A (Homo sapiens, UniProt Q13627); experiment: Inhibition of human DYRK1A transfected in HEK293T cells co-transfected with Renilla plasmid, pGL3-NFAT and NFATc1 assessed as derepression of NFAT-dependent luciferase activity measured after 48 hrs by luciferase assay; type: cell-based, HEK-293T; in short: as §1
[3] = (§2) Cytotoxicity against human HEK293T cells transfected with DYRK1A co-tranfected with Renilla plasmid, pGL3-NFAT and NFATc1 assessed as reduction in luciferase activity by measuring cell number; type: cell-based, HEK-293T; in short: as §1
[4] = Selectivity index, ratio of CC50 for mouse R7T1 cells assessed as reduction in cell viability measured after 48 hrs by Hoechst 33342 staining based analysis to MEC for inhibition of DYRK1A in human pancreatic islets assessed as induction of pancreatic beta-cells replication measured after 48 hrs by Hoechst 33342 staining based analysis
[5] = Cytotoxicity against mouse R7T1 cells assessed as reduction in cell viability measured after 48 hrs by Hoechst 33342 staining based analysis
In short: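 Mouse R7T1 β-cells cultured in high-glucose DMEM with 10% FBS, doxycycline and pyruvate, plated at 25,000 cells/well. Treated in quadruplicate 6 h later (0.169–10,000 nM) for 48 h. Cells fixed in paraformaldehyde and stained with 4 μM Hoechst 33342; nuclei counted by high-content imaging.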

[6] = biological target: T1, Dual specificity tyrosine-phosphorylation-regulated kinase 1A; experiment: Inhibition of DYRK1A in human pancreatic islets assessed as induction of pancreatic beta-cells replication measured after 48 hrs by Hoechst 33342 staining based analysis
In short: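 Human islets (85-95% purity) rested 12 h in low-glucose DMEM with 10% FBS and 20 nM exendin-4. Dispersed to single cells and plated on 804G-conditioned-matrix 384-well plates for 48 h. Treated 48 h, then fixed with 4% PFA. Stained with anti-insulin, anti-Ki-67 and 4 μM Hoechst 33342; Ki67+Insulin+/Insulin+ scored by high-content imaging against per-plate cutoffs.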

[7] = system: HEK-293T; experiment: as §2; type: cell-based; conditions: hek-293t; in short: as §1

SMILES | EC50 [2] | MEC [6] | Ratio CC50/EC50 [1] | CC50 [3] | Selectivity Index [4] | CC50 [5] | CC50 [7]
CCOC(=O)c1cnc2ccc(-c3cc(Cl)c(O)c(Cl)c3)nc2c1N[C@H]1CC[C@H](C(=O)N2CCOCC2)CC1 | 97 nM | 250 nM | 21 | 3010 nM | 8.3 | 2080 nM | –
NC(=O)[C@H]1CC[C@H](Nc2c(CO)cnc3ccc(-c4cc(Cl)c(O)c(Cl)c4)nc23)CC1 | 678 nM | – | > 15 | > 10000 nM | – | – | –
CCOC(=O)c1cnc2ccc(-c3cc(Cl)c(O)c(Cl)c3)nc2c1N[C@H]1CC[C@H](C)CC1 | > 10000 nM | – | – | > 10000 nM | – | – | –
CCOC(=O)c1cnc2ccc(-c3cc(Cl)c(O)c(Cl)c3)nc2c1N1CCNCC1 | 73 nM | 250 nM | > 137 | 10000 nM | >40 | > 10000 nM | –
CCOC(=O)c1cnc2ccc(-c3ccnc(C)c3)nc2c1N[C@H]1CC[C@H](CN(C)C)CC1 | – | – | > 7 | > 10000 nM | – | – | –
CCOC(=O)c1cnc2ccc(-c3cc(Cl)c(O)c(Cl)c3)nc2c1N1CCCCC1 | 203 nM | – | 17 | 3460 nM | – | – | –
CN(C)C[C@H]1CC[C@H](Nc2c(C(=O)N3CCOCC3)cnc3ccc(-c4cc(Cl)c(O)c(Cl)c4)nc23)CC1 | 641 nM | – | > 16 | – | – | – | > 10000 nM
CCOC(=O)c1cnc2ccc(-c3cc(Cl)c(O)c(Cl)c3)nc2c1N1CCOCC1 | 105 nM | – | 35 | 3680 nM | – | – | –
CCOC(=O)c1cnc2ccc(-c3cc(C)nc(C)c3)nc2c1N[C@H]1CC[C@H](CN(C)C)CC1 | > 10000 nM | – | – | > 10000 nM | – | – | –
CCOC(=O)c1cnc2ccc(-c3ccc(C(=O)O)cc3)nc2c1N[C@H]1CC[C@H](CN(C)C)CC1 | 990 nM | – | > 10 | > 10000 nM | – | – | –
CCOC(=O)c1cnc2ccc(-c3ccnc(O)c3)nc2c1N[C@H]1CC[C@H](CN(C)C)CC1 | 383 nM | – | 6 | 2360 nM | – | – | –
CCOC(=O)c1cnc2ccc(-c3cc(Cl)cc(Cl)c3)nc2c1N[C@H]1CC[C@H](CN(C)C)CC1 | > 10000 nM | – | – | > 10000 nM | – | – | –
CN(C)C[C@H]1CC[C@H](Nc2c(C#N)cnc3ccc(-c4cc(Cl)c(O)c(Cl)c4)nc23)CC1 | 45 nM | 10 nM | > 220 | – | 16 | 160 nM | > 10000 nM
CCOC(=O)c1cnc2ccc(-c3ccc(C(N)=O)cc3)nc2c1N[C@H]1CC[C@H](CN(C)C)CC1 | 4660 nM | – | > 2 | > 10000 nM | – | – | –
CCOC(=O)c1cnc2ccc(-c3ccnc(N)c3)nc2c1N[C@H]1CC[C@H](CN2CCCC2)CC1 | 108 nM | – | 7 | 756 nM | – | – | –
CCOC(=O)c1cnc2ccc(-c3cc(Cl)c(O)c(Cl)c3)nc2c1N1CCC(C)CC1 | 123 nM | – | > 82 | > 10000 nM | – | – | –
NC(=O)C[C@H]1CC[C@H](Nc2c(CO)cnc3ccc(-c4cc(Cl)c(O)c(Cl)c4)nc23)CC1 | 74 nM | 500 nM | 27 | 1970 nM | 2.2 | 1080 nM | –
CCOC(=O)c1cnc2ccc(-c3ccnc(N)c3)nc2c1N[C@H]1CC[C@H](CN2CCCCC2)CC1 | 114 nM | – | 12 | 1350 nM | – | – | –
CCOC(=O)c1cnc2ccc(-c3cc(Cl)c(O)c(Cl)c3)nc2c1N[C@H]1CC[C@H](CO)CC1 | 100 nM | 250 nM | 27 | 2670 nM | 3.1 | 785 nM | –
CN(C)C[C@H]1CC[C@H](Nc2c(C(=O)N(C)C)cnc3ccc(-c4cc(Cl)c(O)c(Cl)c4)nc23)CC1 | 354 nM | – | > 28 | – | – | – | > 10000 nM
CCCCNC(=O)c1cnc2ccc(-c3cc(Cl)c(O)c(Cl)c3)nc2c1N[C@H]1CC[C@H](C(N)=O)CC1 | 175 nM | 125 nM | 39 | – | 14 | 1790 nM | 6850 nM
CCOC(=O)c1cnc2ccc(-c3ccnc(N)c3)nc2c1N[C@H]1CC[C@H](CN(C)C)CC1 | 59 nM | 22 nM | 19 | 1130 nM | 15 | 328 nM | –
CCOC(=O)c1cnc2ccc(-c3cc(Cl)c(O)c(Cl)c3)nc2c1N[C@H]1CC[C@H](C(N)=O)CC1 | 1250 nM | – | > 8 | > 10000 nM | – | – | –
CCOC(=O)c1cnc2ccc(-c3ccc(O)nc3)nc2c1N[C@H]1CC[C@H](CN(C)C)CC1 | 1340 nM | – | > 7.5 | > 10000 nM | – | – | –
CCNC(=O)c1cnc2ccc(-c3ccnc(N)c3)nc2c1N[C@H]1CC[C@H](CN(C)C)CC1 | 46 nM | > 500 nM | > 216 | – | – | 330 nM | > 10000 nM
CCOC(=O)c1cnc2ccc(-c3ccc(O)cc3)nc2c1N[C@H]1CC[C@H](CN(C)C)CC1 | 300 nM | – | > 33 | – | – | – | > 10000 nM
CCOC(=O)c1cnc2ccc(-c3ccc(N)cc3)nc2c1N[C@H]1CC[C@H](CN(C)C)CC1 | 2100 nM | – | > 5 | > 10000 nM | – | – | –

The remaining compounds from weak to strong by EC50 [2], led by results:

EC50 [2] | MEC [6] | SMILES | Ratio CC50/EC50 [1] | CC50 [3] | Selectivity Index [4] | CC50 [5] | CC50 [7]
26 nM | 31 nM | CCOC(=O)c1cnc2ccc(-c3cc(Cl)c(O)c(Cl)c3)nc2c1Nc1ccc(CN(C)C)cc1 | 146 | 3790 nM | 7.3 | 226 nM | –
16 nM | 500 nM | CC(=O)NC[C@H]1CC[C@H](Nc2c(CO)cnc3ccc(-c4cc(Cl)c(O)c(Cl)c4)nc23)CC1 | 71 | – | 3.4 | 1710 nM | 1140 nM
15 nM | – | CN(C)C[C@H]1CC[C@H](Nc2c(C(N)=O)cnc3ccc(-c4cc(Cl)c(O)c(Cl)c4)nc23)CC1 | 4 | 69 nM | – | – | –
15 nM | 68 nM | CCOC(=O)c1cnc2ccc(-c3cc(Cl)c(O)c(Cl)c3)nc2c1N[C@H]1CC[C@H](CNC(C)=O)CC1 | 217 | – | 15 | 1020 nM | 3340 nM
12 nM | 250 nM | CCOC(=O)c1cnc2ccc(-c3cc(C)c(O)c(C)c3)nc2c1N[C@H]1CC[C@H](CN(C)C)CC1 | > 842 | – | >40 | > 10000 nM | > 10000 nM
11 nM | 125 nM | CC(=O)c1cnc2ccc(-c3cc(Cl)c(O)c(Cl)c3)nc2c1N[C@H]1CC[C@H](C(N)=O)CC1 | 153 | 1660 nM | 1.8 | 231 nM | –
9 nM | – | CCOC(=O)c1cnc2ccc(-c3cc(Cl)c(O)c(Cl)c3)nc2c1N[C@H]1CC[C@H](N)CC1 | 5 | 44 nM | – | – | –
7 nM | – | CCOC(=O)c1cnc2ccc(-c3cc(Cl)c(O)c(Cl)c3)nc2c1N[C@H]1CC[C@H](CN2CCOCC2)CC1 | 71 | 491 nM | – | – | –
6 nM | – | CCNC(=O)c1cnc2ccc(-c3cc(Cl)c(O)c(Cl)c3)nc2c1N[C@H]1CC[C@H](CN(C)C)CC1 | 7 | 39 nM | – | – | –
6 nM | – | CNC(=O)c1cnc2ccc(-c3cc(Cl)c(O)c(Cl)c3)nc2c1N[C@H]1CC[C@H](CN(C)C)CC1 | 6 | 36 nM | – | – | –
6 nM | – | CC(C)CNC(=O)c1cnc2ccc(-c3cc(Cl)c(O)c(Cl)c3)nc2c1N[C@H]1CC[C@H](CN(C)C)CC1 | 3 | 16 nM | – | – | –
6 nM | – | CCCNC(=O)c1cnc2ccc(-c3cc(Cl)c(O)c(Cl)c3)nc2c1N[C@H]1CC[C@H](CN(C)C)CC1 | 7 | 38 nM | – | – | –
5 nM | – | CCCCCNC(=O)c1cnc2ccc(-c3cc(Cl)c(O)c(Cl)c3)nc2c1N[C@H]1CC[C@H](CN(C)C)CC1 | 4 | 19 nM | – | – | –
4 nM | – | CCCCNC(=O)c1cnc2ccc(-c3cc(Cl)c(O)c(Cl)c3)nc2c1N[C@H]1CC[C@H](CN2CCOCC2)CC1 | 18 | 79 nM | – | – | –
3 nM | – | CC(C)CCNC(=O)c1cnc2ccc(-c3cc(Cl)c(O)c(Cl)c3)nc2c1N[C@H]1CC[C@H](CN(C)C)CC1 | 8 | 21 nM | – | – | –
